From ChEMBL document CHEMBL4602716, “Development of Selective Histone Deacetylase 6 (HDAC6) Degraders Recruiting Von Hippel-Lindau (VHL) E3 Ubiquitin Ligase” (ACS Med Chem Lett, 2020)
Active and inactive are the calls of the source. The rule behind the calls is not given here.

Tests used:
Type in all cases: cell-based
[1] = molecular target: von Hippel-Lindau disease tumor suppressor/Histone deacetylase 3 (Homo sapiens) (UniProt O15379+P40337); assay: Protac activity at VHL/HDAC3 in human MM1S cells assessed as HDAC3 degradation at 100 nM after 4 hrs by Western blot analysis
[2] = molecular target: T1, von Hippel-Lindau disease tumor suppressor/Protein deacetylase HDAC6 (Homo sapiens, UniProt Q9UBN7+P40337); assay: Protac activity at VHL/HDAC6 in human MM1S cells measured after 6 hrs by ELISA relative to control
Procedure, shortened: (§1)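 MM1S multiple myeloma cells exposed to degraders for 6 h. HDAC6 protein level was read by in-cell ELISA; dose-response ran from 1 nM to 3 μM. DC50 and Dmax were derived from the dose-response curve.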
Target sequence in this assay (P40337 whole entry, looked up): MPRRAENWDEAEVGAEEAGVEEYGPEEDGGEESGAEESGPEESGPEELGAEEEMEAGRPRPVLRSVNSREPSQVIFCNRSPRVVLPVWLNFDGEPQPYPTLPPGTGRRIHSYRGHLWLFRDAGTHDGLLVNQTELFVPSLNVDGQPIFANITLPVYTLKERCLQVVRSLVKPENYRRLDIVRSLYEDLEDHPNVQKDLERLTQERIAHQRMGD
Target sequence in this assay (Q9UBN7 whole entry, looked up): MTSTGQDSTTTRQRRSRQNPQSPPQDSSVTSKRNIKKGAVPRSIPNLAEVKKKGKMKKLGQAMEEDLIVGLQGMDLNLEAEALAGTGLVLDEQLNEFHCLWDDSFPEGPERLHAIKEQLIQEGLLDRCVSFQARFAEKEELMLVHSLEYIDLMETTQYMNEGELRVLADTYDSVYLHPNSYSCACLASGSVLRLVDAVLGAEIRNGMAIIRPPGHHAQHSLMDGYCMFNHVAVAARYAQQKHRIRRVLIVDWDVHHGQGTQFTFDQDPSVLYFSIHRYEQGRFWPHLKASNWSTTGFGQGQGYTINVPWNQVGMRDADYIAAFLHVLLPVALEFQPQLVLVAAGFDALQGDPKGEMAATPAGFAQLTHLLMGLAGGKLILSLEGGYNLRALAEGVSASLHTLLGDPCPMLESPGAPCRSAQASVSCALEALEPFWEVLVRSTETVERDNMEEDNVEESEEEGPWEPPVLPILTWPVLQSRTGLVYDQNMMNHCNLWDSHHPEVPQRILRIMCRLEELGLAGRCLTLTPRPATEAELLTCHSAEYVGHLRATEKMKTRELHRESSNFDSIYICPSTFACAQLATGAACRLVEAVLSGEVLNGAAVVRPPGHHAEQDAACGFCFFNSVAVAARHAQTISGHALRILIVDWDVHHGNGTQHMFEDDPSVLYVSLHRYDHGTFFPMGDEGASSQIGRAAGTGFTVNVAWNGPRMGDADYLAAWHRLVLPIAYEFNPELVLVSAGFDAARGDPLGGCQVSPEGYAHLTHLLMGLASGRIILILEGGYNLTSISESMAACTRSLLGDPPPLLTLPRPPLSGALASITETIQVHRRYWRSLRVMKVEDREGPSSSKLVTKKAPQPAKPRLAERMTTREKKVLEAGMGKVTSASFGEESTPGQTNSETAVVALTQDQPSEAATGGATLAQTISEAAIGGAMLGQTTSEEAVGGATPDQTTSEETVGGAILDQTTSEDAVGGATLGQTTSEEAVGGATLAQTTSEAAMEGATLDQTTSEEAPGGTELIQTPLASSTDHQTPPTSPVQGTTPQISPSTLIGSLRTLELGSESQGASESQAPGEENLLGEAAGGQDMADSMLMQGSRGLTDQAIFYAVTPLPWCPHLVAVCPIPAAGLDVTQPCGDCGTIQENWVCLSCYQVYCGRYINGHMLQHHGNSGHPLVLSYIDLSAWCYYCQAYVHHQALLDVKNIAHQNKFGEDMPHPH

[3] = molecular target: T1, von Hippel-Lindau disease tumor suppressor/Protein deacetylase HDAC6; assay: Protac activity at VHL/HDAC6 in human A549 cells assessed as induction of HDAC degradation by Western blot analysis
Target sequence in this assay (P40337 whole entry, looked up): as the sequence (P40337 whole entry, looked up) above
Target sequence in this assay (Q9UBN7 whole entry, looked up): as the sequence (Q9UBN7 whole entry, looked up) above

[4] = molecular target: T1, von Hippel-Lindau disease tumor suppressor/Protein deacetylase HDAC6; assay: Protac activity at VHL/HDAC6 in human MM1S cells assessed as reduction in protein level at 100 nM after 30 mins by Western blot analysis
Target sequence in this assay (P40337 whole entry, looked up): as the sequence (P40337 whole entry, looked up) above
Target sequence in this assay (Q9UBN7 whole entry, looked up): as the sequence (Q9UBN7 whole entry, looked up) above

[5] = molecular target: von Hippel-Lindau disease tumor suppressor/Histone deacetylase 4 (Homo sapiens) (UniProt P56524+P40337); assay: Protac activity at VHL/HDAC4 in human MM1S cells assessed as HDAC4 degradation at 100 nM after 4 hrs by Western blot analysis
[6] = molecular target: T1, von Hippel-Lindau disease tumor suppressor/Protein deacetylase HDAC6; assay: Protac activity at VHL/HDAC6 in human MM1S cells assessed as HDAC6 degradation at 100 nM pretreated for 1 hr in presence of proteasome inhibitor Bortezomib by Western blot analysis
Procedure, shortened: (§2)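 MM1S cells were pretreated for 1 h with a pathway inhibitor or competing ligand, then given degrader at 100 nM. HDAC6 was read by Western blot. Pretreatment levels: MG132 1 μM, bortezomib 1 μM, MLN4924 5 μM, Next-A 5 μM; VHL-1 was titrated.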
Target sequence in this assay (P40337 whole entry, looked up): as the sequence (P40337 whole entry, looked up) above
Target sequence in this assay (Q9UBN7 whole entry, looked up): as the sequence (Q9UBN7 whole entry, looked up) above

[7] = molecular target: von Hippel-Lindau disease tumor suppressor/Zinc finger protein Aiolos (Homo sapiens) (UniProt P40337+Q9UKT9); assay: Protac activity at VHL/IKZF3 in human MM1S cells assessed as IKZF3 degradation at 100 nM after 4 hrs by Western blot analysis
[8] = molecular target: T1, von Hippel-Lindau disease tumor suppressor/Protein deacetylase HDAC6; assay: Protac activity at VHL/HDAC6 in human MM1S cells assessed as induction of tubulin acetylation after 4 hrs by Western blot analysis
Procedure, shortened: (§3)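 Dose-response in MM1S cells treated with degrader from 1 nM to 30 μM for 4 h. Lysates were immunoblotted for HDAC6 and acetylated tubulin.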
Target sequence in this assay (P40337 whole entry, looked up): as the sequence (P40337 whole entry, looked up) above
Target sequence in this assay (Q9UBN7 whole entry, looked up): as the sequence (Q9UBN7 whole entry, looked up) above

[9] = molecular target: T2, von Hippel-Lindau disease tumor suppressor/Protein deacetylase HDAC6 (Mus musculus, UniProt Q9Z2V5+P40338); assay: Protac activity at VHL/HDAC6 in mouse 4935 cells assessed as HDAC6 degradation after 6 hrs by Western blot analysis
T2 sequence (Q9Z2V5 whole entry): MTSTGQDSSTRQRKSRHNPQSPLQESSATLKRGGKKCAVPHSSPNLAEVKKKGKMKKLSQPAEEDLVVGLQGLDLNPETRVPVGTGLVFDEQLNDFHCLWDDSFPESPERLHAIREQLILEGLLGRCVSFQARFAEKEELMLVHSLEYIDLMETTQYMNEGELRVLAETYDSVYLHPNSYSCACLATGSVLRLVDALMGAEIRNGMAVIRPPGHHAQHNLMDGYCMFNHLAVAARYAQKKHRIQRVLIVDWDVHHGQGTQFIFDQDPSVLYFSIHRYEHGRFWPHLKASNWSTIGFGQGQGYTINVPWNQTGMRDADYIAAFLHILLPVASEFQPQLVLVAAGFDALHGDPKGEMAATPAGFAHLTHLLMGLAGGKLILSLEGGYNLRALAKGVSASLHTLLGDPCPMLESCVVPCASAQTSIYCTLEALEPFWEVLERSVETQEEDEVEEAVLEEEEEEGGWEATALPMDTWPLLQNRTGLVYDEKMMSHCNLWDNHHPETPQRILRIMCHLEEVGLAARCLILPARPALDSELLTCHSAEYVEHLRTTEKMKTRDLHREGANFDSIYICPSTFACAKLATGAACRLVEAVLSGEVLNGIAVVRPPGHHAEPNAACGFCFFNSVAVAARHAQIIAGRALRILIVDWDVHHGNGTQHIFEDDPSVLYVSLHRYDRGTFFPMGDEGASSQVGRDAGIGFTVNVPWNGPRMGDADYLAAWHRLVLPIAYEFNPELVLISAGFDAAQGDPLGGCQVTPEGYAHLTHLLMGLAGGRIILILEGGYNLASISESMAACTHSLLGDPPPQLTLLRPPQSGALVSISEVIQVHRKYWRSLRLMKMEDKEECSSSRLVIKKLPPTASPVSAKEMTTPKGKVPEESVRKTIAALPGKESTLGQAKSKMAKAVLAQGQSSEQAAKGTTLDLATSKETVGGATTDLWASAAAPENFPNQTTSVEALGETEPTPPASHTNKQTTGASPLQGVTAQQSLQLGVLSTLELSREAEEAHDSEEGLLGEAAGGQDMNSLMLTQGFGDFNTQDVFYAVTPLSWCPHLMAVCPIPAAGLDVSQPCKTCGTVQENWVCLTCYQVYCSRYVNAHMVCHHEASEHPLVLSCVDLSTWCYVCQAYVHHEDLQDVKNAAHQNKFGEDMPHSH
T2 sequence (P40338 whole entry): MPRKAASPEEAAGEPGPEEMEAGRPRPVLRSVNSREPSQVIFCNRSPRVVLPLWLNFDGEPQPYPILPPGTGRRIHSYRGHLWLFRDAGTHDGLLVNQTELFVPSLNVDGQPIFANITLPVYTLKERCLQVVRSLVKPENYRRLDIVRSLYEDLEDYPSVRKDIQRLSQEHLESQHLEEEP
Procedure, shortened: (§4)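 Mouse 4935 cells were treated with degraders for 6 h, then analysed by Western blot for HDAC6 and acetylated tubulin.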

[10] = molecular target: T1, von Hippel-Lindau disease tumor suppressor/Protein deacetylase HDAC6; assay: Protac activity at VHL/HDAC6 in human MM1S cells assessed as HDAC6 degradation at 100 nM pretreated for 1 hr in presence of HDAC6 inhibitor Next-A by Western blot analysis; procedure, shortened: as §2
Target sequence in this assay (P40337 whole entry, looked up): as the sequence (P40337 whole entry, looked up) above
Target sequence in this assay (Q9UBN7 whole entry, looked up): as the sequence (Q9UBN7 whole entry, looked up) above

[11] = molecular target: T1, von Hippel-Lindau disease tumor suppressor/Protein deacetylase HDAC6; assay: Protac activity at VHL/HDAC6 in human MM1S cells assessed as HDAC6 degradation at 100 nM measured after 4 hrs by Western blot analysis; procedure, shortened: as §3
[12] = molecular target: von Hippel-Lindau disease tumor suppressor/DNA-binding protein Ikaros (Homo sapiens) (UniProt P40337+Q13422); assay: Protac activity at VHL/IKZF1 in human MM1S cells assessed as IKZF1 degradation at 100 nM after 4 hrs by Western blot analysis
[13] = molecular target: T1, von Hippel-Lindau disease tumor suppressor/Protein deacetylase HDAC6; assay: Protac activity at VHL/HDAC6 in human MM1S cells assessed as increase in tubulin acetylation at 300 nM after 4 hrs by Western blot analysis; procedure, shortened: as §3
[14] = molecular target: T1, von Hippel-Lindau disease tumor suppressor/Protein deacetylase HDAC6; assay: Protac activity at VHL/HDAC6 in human MM1S cells assessed as reduction in protein level at 100 nM after 4 hrs by Western blot analysis
[15] = molecular target: T1, von Hippel-Lindau disease tumor suppressor/Protein deacetylase HDAC6; assay: Protac activity at VHL/HDAC6 in human MCF7 cells assessed as induction of HDAC degradation by Western blot analysis
[16] = molecular target: T3, von Hippel-Lindau disease tumor suppressor/Protein deacetylase HDAC6 (Mus musculus) (UniProt Q9Z2V5+P40338); assay: Protac activity at VHL/HDAC6 in mouse 4935 cells assessed as HDAC6 degradation after 6 hrs by ELISA relative to control
T3 sequence (P40338 whole entry, looked up): as the sequence (P40338 whole entry) above
T3 sequence (Q9Z2V5 whole entry, looked up): as the sequence (Q9Z2V5 whole entry) above

[17] = molecular target: T1, von Hippel-Lindau disease tumor suppressor/Protein deacetylase HDAC6; assay: Protac activity at VHL/HDAC6 in human MM1S cells assessed as HDAC6 degradation at 100 nM pretreated for 1 hr in presence of 5 uM VHL-1 by Western blot analysis; procedure, shortened: as §2
[18] = molecular target: von Hippel-Lindau disease tumor suppressor/Histone deacetylase 7 (Homo sapiens) (UniProt Q8WUI4+P40337); assay: Protac activity at VHL/HDAC7 in human MM1S cells assessed as HDAC7 degradation at 100 nM after 4 hrs by Western blot analysis
[19] = molecular target: von Hippel-Lindau disease tumor suppressor/Histone deacetylase 2 (Homo sapiens) (UniProt Q92769+P40337); assay: Protac activity at VHL/HDAC2 in human MM1S cells assessed as HDAC2 degradation at 100 nM after 4 hrs by Western blot analysis
[20] = molecular target: T1, von Hippel-Lindau disease tumor suppressor/Protein deacetylase HDAC6; assay: Protac activity at VHL/HDAC6 in human MM1S cells assessed as HDAC6 degradation at 10 nM measured after 4 hrs by Western blot analysis; procedure, shortened: as §3
[21] = molecular target: T1, von Hippel-Lindau disease tumor suppressor/Protein deacetylase HDAC6; assay: Protac activity at VHL/HDAC6 in human MM1S cells assessed as HDAC6 degradation at 100 nM measured after 6 hrs by ELISA
Procedure, shortened: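 Linker-length screen. MM1S cells were treated with degraders at 100 nM for 6 h, and HDAC6 protein level was quantified by in-cell ELISA.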

[22] = molecular target: T1, von Hippel-Lindau disease tumor suppressor/Protein deacetylase HDAC6; assay: Protac activity at VHL/HDAC6 in human MM1S cells assessed as compound-HDAC6 complex formation at 3 uM after 6 hrs
[23] = molecular target: T1, von Hippel-Lindau disease tumor suppressor/Protein deacetylase HDAC6; assay: Protac activity at VHL/HDAC6 in human MM1S cells assessed as induction of tubulin acetylation at 1 uM after 4 hrs by Western blot analysis; procedure, shortened: as §3
[24] = molecular target: T2, von Hippel-Lindau disease tumor suppressor/Protein deacetylase HDAC6; assay: Protac activity at VHL/HDAC6 in mouse 4935 cells assessed as HDAC6 degradation after 6 hrs by ELISA
[25] = molecular target: T1, von Hippel-Lindau disease tumor suppressor/Protein deacetylase HDAC6; assay: Protac activity at VHL/HDAC6 in human MM1S cells assessed as compound-VHL complex formation at 3 uM after 6 hrs
[26] = molecular target: T3, von Hippel-Lindau disease tumor suppressor/Protein deacetylase HDAC6 (Mus musculus); assay: Protac activity at VHL/HDAC6 in mouse 4935 cells assessed as tubulin acetylation at 10 nM to 10 uM after 6 hrs by Western blot analysis; procedure, shortened: as §4
[27] = molecular target: T3, von Hippel-Lindau disease tumor suppressor/Protein deacetylase HDAC6 (Mus musculus); assay: Protac activity at VHL/HDAC6 in mouse 4935 cells assessed as HDAC6 degradation at 10 nM to 10 uM after 6 hrs by Western blot analysis; procedure, shortened: as §4
[28] = molecular target: T1, von Hippel-Lindau disease tumor suppressor/Protein deacetylase HDAC6; assay: Protac activity at VHL/HDAC6 in human HEK293T cells assessed as induction of HDAC degradation by Western blot analysis; conditions: HEK-293T
[29] = molecular target: T1, von Hippel-Lindau disease tumor suppressor/Protein deacetylase HDAC6; assay: Protac activity at VHL/HDAC6 in human MM1S cells assessed as tubulin acetylation at 100 nM to 1 microM after 6 hrs by Western blot analysis
[30] = molecular target: von Hippel-Lindau disease tumor suppressor/Histone deacetylase 5 (Homo sapiens) (UniProt Q9UQL6+P40337); assay: Protac activity at VHL/HDAC5 in human MM1S cells assessed as HDAC5 degradation at 100 nM after 4 hrs by Western blot analysis
[31] = molecular target: T1, von Hippel-Lindau disease tumor suppressor/Protein deacetylase HDAC6; assay: Protac activity at VHL/HDAC6 in human U87MG cells assessed as induction of HDAC degradation by Western blot analysis; conditions: U-87MG ATCC
[32] = molecular target: T1, von Hippel-Lindau disease tumor suppressor/Protein deacetylase HDAC6; assay: Protac activity at VHL/HDAC6 in human MM1S cells assessed as increase in tubulin acetylation at 100 nM measured after 6 hrs by Western blot analysis
Procedure, shortened: (§5)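 MM1S cells were treated with degraders at 100 nM for 6 h. Lysates were analysed by Western blot for HDAC6 and acetylated tubulin.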

[33] = molecular target: T1, von Hippel-Lindau disease tumor suppressor/Protein deacetylase HDAC6; assay: Protac activity at VHL/HDAC6 in human MM1S cells measured after 6 hrs by ELISA; procedure, shortened: as §1
[34] = molecular target: T1, von Hippel-Lindau disease tumor suppressor/Protein deacetylase HDAC6; assay: Protac activity at VHL/HDAC6 in human MM1S cells assessed as HDAC6 degradation at 100 nM pretreated for 1 hr in presence of proteasome inhibitor MG132 by Western blot analysis; procedure, shortened: as §2
[35] = molecular target: T1, von Hippel-Lindau disease tumor suppressor/Protein deacetylase HDAC6; assay: Protac activity at VHL/HDAC6 in human MM1S cells assessed as HDAC6 degradation at 100 nM measured after 6 hrs by Western blot analysis; procedure, shortened: as §5
[36] = molecular target: von Hippel-Lindau disease tumor suppressor/Histone deacetylase 1 (Homo sapiens) (UniProt Q13547+P40337); assay: Protac activity at VHL/HDAC1 in human MM1S cells assessed as HDAC1 degradation at 100 nM after 4 hrs by Western blot analysis

Question: For `CCCCN(Cc1ccc(C(=O)NO)cc1)C(=O)Nc1ccc(OCCCCCCCCCCCn2cc(CCCCC(=O)N[C@H](C(=O)N3C[C@H](O)C[C@H]3C(=O)NCc3ccc(-c4scnc4C)cc3)C(C)(C)C)nn2)cc1`, which Activity [1] is on record?
Answer: inactive

Question: What about the Emax [2] of the same compound?
Answer: 90%

Question: What about the Activity [3] of the same compound?
Answer: Dose-dependent effect

Question: What about the Activity [4] of the same compound?
Answer: Active

Question: And the Activity [5]?
Answer: inactive

Question: And the Activity [6]?
Answer: inactive

Question: What about the Activity [7] of the same compound?
Answer: inactive

Question: What about the Activity [8] of the same compound?
Answer: Dose-dependent effect

Question: What about the DC50 [9] of the same compound?
Answer: 12 nM

Question: And the Activity [10]?
Answer: inactive

Question: And the Activity [11]?
Answer: Active

Question: What about the Activity [12] of the same compound?
Answer: inactive

Question: And the Activity [13]?
Answer: Active

Question: What about the Activity [14] of the same compound?
Answer: Active

Question: And the Activity [15]?
Answer: Dose-dependent effect

Question: What about the Emax [16] of the same compound?
Answer: 57%

Question: And the Activity [17]?
Answer: inactive

Question: What about the Activity [18] of the same compound?
Answer: inactive

Question: What about the Activity [19] of the same compound?
Answer: inactive

Question: What about the Activity [20] of the same compound?
Answer: Active

Question: And the Activity [21]?
Answer: Active

Question: And the Activity [22]?
Answer: Active

Question: And the Activity [23]?
Answer: Active

Question: What about the DC50 [24] of the same compound?
Answer: 4.3 nM

Question: And the Activity [25]?
Answer: Active

Question: What about the Activity [26] of the same compound?
Answer: Active

Question: And the Activity [27]?
Answer: Active

Question: What about the Activity [28] of the same compound?
Answer: Dose-dependent effect

Question: And the Activity [29]?
Answer: Active

Question: And the Activity [30]?
Answer: inactive

Question: And the Activity [31]?
Answer: Dose-dependent effect

Question: What about the Activity [32] of the same compound?
Answer: Active

Question: And the DC50 [33]?
Answer: 7.1 nM

Question: What about the Activity [34] of the same compound?
Answer: inactive

Question: And the Activity [35]?
Answer: Active

Question: What about the Activity [36] of the same compound?
Answer: inactive
